From ChEMBL document CHEMBL3596119, “Synthesis and biological characterization of a promising F-18 PET tracer for vesicular acetylcholine transporter” (Bioorg Med Chem, 2015)

Assays:
Rattus norvegicus [1] = test: Biodistribution in Sprague-Dawley rat brain stem at 2.2 MBq/120 uL, iv after 5 mins by gamma counting; assay type: ADME, organism-based; details: in vivo
Procedure, shortened: (§1)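 Adult male SD rats, isoflurane (2-3%)/oxygen anesthesia, tail-vein injection of ~2.2 MBq/120 μL tracer in 10% ethanol in saline; euthanized under anesthesia at the stated time (n = 4 per time point). Brain dissected into regions, remainder kept for total brain; organs, blood, bone collected and weighed, gamma-counted against a standard dilution of injectate; %ID/g calculated.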

Pancreas [2] = test: Biodistribution in Sprague-Dawley rat pancreas at 2.2 MBq/120 uL, iv after 30 mins by gamma counting; assay type: ADME, organism-based; details: in vivo, 0.5 h; procedure, shortened: as §1
Striatum [3] = test: Biodistribution in Sprague-Dawley rat striatum at 2.2 MBq/120 uL, iv after 60 mins by gamma counting; assay type: ADME, organism-based; details: in vivo, 1 h; procedure, shortened: as §1
Cerebellum = test: Biodistribution in Sprague-Dawley rat cerebellum at 2.2 MBq/120 uL, iv after 5 mins by gamma counting; assay type: ADME, organism-based; details: in vivo; procedure, shortened: as §1
Plasma [4] = test: Retention time in monkey plasma assessed as radioactivity at 15 to 106 MBq after 5 to 60 mins by HPLC analysis; assay type: ADME, cell-free, Macaca mulatta; details: rhesus monkey
Blood [5] = test: Biodistribution in Sprague-Dawley rat blood at 2.2 MBq/120 uL, iv after 5 mins by gamma counting; assay type: ADME, organism-based; details: in vivo; procedure, shortened: as §1
Rattus norvegicus [6] = test: Biodistribution in Sprague-Dawley rat total brain at 2.2 MBq/120 uL, iv after 5 mins by gamma counting; assay type: ADME, organism-based; details: in vivo
Procedure, shortened: (§2)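 Injected by tail vein in 10% ethanol in saline into adult male SD rats under 2-3% isoflurane/oxygen anesthesia. Rats were killed under anesthesia, n = 4 per time point. Total brain and other tissues were weighed and gamma-counted against a standard dilution of the injectate. Values are %ID/g.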

Cortex = test: Biodistribution in Sprague-Dawley rat cortex at 2.2 MBq/120 uL, iv after 5 mins by gamma counting; assay type: ADME, organism-based; details: in vivo; procedure, shortened: as §1
Kidney [7] = test: Biodistribution in Sprague-Dawley rat kidney at 2.2 MBq/120 uL, iv after 30 mins by gamma counting; assay type: ADME, organism-based; details: in vivo, 0.5 h; procedure, shortened: as §1
Kidney [8] = test: Biodistribution in Sprague-Dawley rat kidney at 2.2 MBq/120 uL, iv after 60 mins by gamma counting; assay type: ADME, organism-based; details: in vivo, 1 h; procedure, shortened: as §1
Blood [9] = test: Biodistribution in Sprague-Dawley rat blood at 2.2 MBq/120 uL, iv after 120 mins by gamma counting; assay type: ADME, organism-based; details: in vivo, 2 h; procedure, shortened: as §1
Kidney [10] = test: Biodistribution in Sprague-Dawley rat kidney at 2.2 MBq/120 uL, iv after 120 mins by gamma counting; assay type: ADME, organism-based; details: in vivo, 2 h; procedure, shortened: as §1
Lung [11] = test: Biodistribution in Sprague-Dawley rat lung at 2.2 MBq/120 uL, iv after 30 mins by gamma counting; assay type: ADME, organism-based; details: in vivo, 0.5 h; procedure, shortened: as §1
Rattus norvegicus [12] = test: Biodistribution in Sprague-Dawley rat fat at 2.2 MBq/120 uL, iv after 5 mins by gamma counting; assay type: ADME, organism-based, Adipose tissue; details: in vivo; procedure, shortened: as §1
Bone [13] = test: Biodistribution in Sprague-Dawley rat bone at 2.2 MBq/120 uL, iv after 60 mins by gamma counting; assay type: ADME, organism-based, Bone element; details: in vivo, 1 h; procedure, shortened: as §1
[14] = Drug uptake in cynomolgus monkey striatum at 296 to 410 MBq administered via venous catheter after 120 mins by microPET imaging; assay type: ADME, Macaca fascicularis; details: in vivo, iv, 2 h
Procedure, shortened: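 Male cynomolgus monkeys (6-8 kg) were fasted 12 h, induced with ketamine/glycopyrrolate i.m., then kept on 0.75-2.0% isoflurane at 37 °C. After a transmission scan for attenuation correction, a 2 h dynamic microPET scan was acquired. Framing was 3×1, 4×2, 3×3, 20×5 min. Striatal uptake was read as SUV from time-activity curves, with cerebellum as reference.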

Spleen [15] = test: Biodistribution in Sprague-Dawley rat spleen at 2.2 MBq/120 uL, iv after 30 mins by gamma counting; assay type: ADME, organism-based; details: in vivo, 0.5 h; procedure, shortened: as §1
Spleen [16] = test: Biodistribution in Sprague-Dawley rat spleen at 2.2 MBq/120 uL, iv after 120 mins by gamma counting; assay type: ADME, organism-based; details: in vivo, 2 h; procedure, shortened: as §1
Muscle tissue [17] = test: Biodistribution in Sprague-Dawley rat muscle at 2.2 MBq/120 uL, iv after 30 mins by gamma counting; assay type: ADME, organism-based; details: in vivo, 0.5 h; procedure, shortened: as §1
Striatum [18] = test: Biodistribution in Sprague-Dawley rat striatum at 2.2 MBq/120 uL, iv after 30 mins by gamma counting; assay type: ADME, organism-based; details: in vivo, 0.5 h; procedure, shortened: as §1
Muscle tissue [19] = test: Biodistribution in Sprague-Dawley rat muscle at 2.2 MBq/120 uL, iv after 120 mins by gamma counting; assay type: ADME, organism-based; details: in vivo, 2 h; procedure, shortened: as §1
Plasma [20] = test: Drug metabolism in Sprague-Dawley rat plasma assessed as radioactivity at 15 to 106 MBq, iv after 5 to 60 mins by HPLC analysis; assay type: ADME, organism-based
Thalamus = test: Biodistribution in Sprague-Dawley rat thalamus at 2.2 MBq/120 uL, iv after 5 mins by gamma counting; assay type: ADME, organism-based; details: in vivo; procedure, shortened: as §1
Liver [21] = test: Biodistribution in Sprague-Dawley rat liver at 2.2 MBq/120 uL, iv after 120 mins by gamma counting; assay type: ADME, organism-based; details: in vivo, 2 h; procedure, shortened: as §1
Striatum [22] = test: Biodistribution in Sprague-Dawley rat striatum at 2.2 MBq/120 uL, iv after 5 mins by gamma counting; assay type: ADME, organism-based; details: in vivo; procedure, shortened: as §1
Heart [23] = test: Biodistribution in Sprague-Dawley rat heart at 2.2 MBq/120 uL, iv after 5 mins by gamma counting; assay type: ADME, organism-based; details: in vivo; procedure, shortened: as §1
Plasma [24] = test: Metabolic stability in monkey plasma assessed as radioactivity at 15 to 106 MBq after 5 to 60 mins by HPLC analysis; assay type: ADME, cell-free, Macaca mulatta; details: rhesus monkey
Heart [25] = test: Biodistribution in Sprague-Dawley rat heart at 2.2 MBq/120 uL, iv after 60 mins by gamma counting; assay type: ADME, organism-based; details: in vivo, 1 h; procedure, shortened: as §1
Liver [26] = test: Biodistribution in Sprague-Dawley rat liver at 2.2 MBq/120 uL, iv after 30 mins by gamma counting; assay type: ADME, organism-based; details: in vivo, 0.5 h; procedure, shortened: as §1
Heart [27] = test: Biodistribution in Sprague-Dawley rat heart at 2.2 MBq/120 uL, iv after 120 mins by gamma counting; assay type: ADME, organism-based; details: in vivo, 2 h; procedure, shortened: as §1
Lung [28] = test: Biodistribution in Sprague-Dawley rat lung at 2.2 MBq/120 uL, iv after 120 mins by gamma counting; assay type: ADME, organism-based; details: in vivo, 2 h; procedure, shortened: as §1
Liver [29] = test: Biodistribution in Sprague-Dawley rat liver at 2.2 MBq/120 uL, iv after 60 mins by gamma counting; assay type: ADME, organism-based; details: in vivo, 1 h; procedure, shortened: as §1
Pancreas [30] = test: Biodistribution in Sprague-Dawley rat pancreas at 2.2 MBq/120 uL, iv after 60 mins by gamma counting; assay type: ADME, organism-based; details: in vivo, 1 h; procedure, shortened: as §1
Rattus norvegicus [31] = test: Biodistribution in Sprague-Dawley rat total brain at 2.2 MBq/120 uL, iv after 60 mins by gamma counting; assay type: ADME, organism-based; details: in vivo, 1 h; procedure, shortened: as §2
Spleen [32] = test: Biodistribution in Sprague-Dawley rat spleen at 2.2 MBq/120 uL, iv after 5 mins by gamma counting; assay type: ADME, organism-based; details: in vivo; procedure, shortened: as §1
Pancreas [33] = test: Biodistribution in Sprague-Dawley rat pancreas at 2.2 MBq/120 uL, iv after 5 mins by gamma counting; assay type: ADME, organism-based; details: in vivo; procedure, shortened: as §1
Bone [34] = test: Biodistribution in Sprague-Dawley rat bone at 2.2 MBq/120 uL, iv after 120 mins by gamma counting; assay type: ADME, organism-based, Bone element; details: in vivo, 2 h; procedure, shortened: as §1
[35] = Drug uptake in cynomolgus monkey striatum at 296 to 410 MBq administered via venous catheter after 120 mins by microPET imaging in presence of 0.25 mg/kg (-)-vesamicol; assay type: ADME, organism-based, Macaca fascicularis; details: in vivo, 2 h
Procedure, shortened: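 Blocking scan: (-)-vesamicol 0.25 mg/kg was given through the venous catheter 5 min before the tracer (296–410 MBq). The monkey was under isoflurane anesthesia. A 2 h dynamic microPET scan followed, and striatal and cerebellar time-activity curves were generated.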

Bone [36] = test: Biodistribution in Sprague-Dawley rat bone at 2.2 MBq/120 uL, iv after 5 mins by gamma counting; assay type: ADME, organism-based, Bone element; details: in vivo; procedure, shortened: as §1

Drug uptake (Rattus norvegicus [1]): 0.683 % ID/g
Drug uptake (Pancreas [2]): 1.2 % ID/g
Drug uptake (Striatum [3]): 0.819 % ID/g
Drug uptake (Cerebellum): 0.593 % ID/g
Retention_time (Plasma [4]): 9 min
Drug uptake (Blood [5]): 0.209 % ID/g
Drug uptake (Rattus norvegicus [6]): 0.684 % ID/g
Drug uptake (Cortex): 0.777 % ID/g
Drug uptake (Kidney [7]): 0.883 % ID/g
Drug uptake (Kidney [8]): 0.604 % ID/g
Drug uptake (Blood [9]): 0.356 % ID/g
Drug uptake (Kidney [10]): 0.489 % ID/g
Drug uptake (Lung [11]): 0.973 % ID/g
Drug uptake (Rattus norvegicus [12]): 0.144 % ID/g
Drug uptake (Bone [13]): 0.403 % ID/g
Drug uptake [14]: Not Active
Drug uptake (Spleen [15]): 0.685 % ID/g
Drug uptake (Spleen [16]): 0.376 % ID/g
Drug uptake (Muscle tissue [17]): 0.258 % ID/g
Drug uptake (Striatum [18]): 0.886 % ID/g
Drug uptake (Muscle tissue [19]): 0.235 % ID/g
Drug metabolism (Plasma [20]): metabolite_detected
Drug uptake (Thalamus): 0.691 % ID/g
Drug uptake (Liver [21]): 0.382 % ID/g
Drug uptake (Striatum [22]): 0.782 % ID/g
Drug uptake (Heart [23]): 0.706 % ID/g
Stability (Plasma [24]): 76%
Drug uptake (Heart [25]): 0.357 % ID/g
Drug uptake (Liver [26]): 0.523 % ID/g
Drug uptake (Heart [27]): 0.336 % ID/g
Drug uptake (Lung [28]): 0.551 % ID/g
Drug uptake (Liver [29]): 0.456 % ID/g
Drug uptake (Pancreas [30]): 1.324 % ID/g
Drug uptake (Rattus norvegicus [31]): 0.425 % ID/g
Drug uptake (Spleen [32]): 1.265 % ID/g
Drug uptake (Pancreas [33]): 1.202 % ID/g
Drug uptake (Bone [34]): 0.537 % ID/g
Drug uptake [35]: Not Active
Drug uptake (Bone [36]): 0.426 % ID/g
Structure (SMILES): O=C(c1ccc(F)cc1)C1CCN(C2Cc3c(cccc3OCC[18F])CC2O)CC1 (single isomer, unassigned; (-))
